Key:
Tyrosinase [1] = target: T1, Tyrosinase (Agaricus bisporus, UniProt O42713); experiment: Inhibition of mushroom tyrosinase by kinetic based assay; details: read-out: Ki(app)
T1 sequence (O42713 whole entry): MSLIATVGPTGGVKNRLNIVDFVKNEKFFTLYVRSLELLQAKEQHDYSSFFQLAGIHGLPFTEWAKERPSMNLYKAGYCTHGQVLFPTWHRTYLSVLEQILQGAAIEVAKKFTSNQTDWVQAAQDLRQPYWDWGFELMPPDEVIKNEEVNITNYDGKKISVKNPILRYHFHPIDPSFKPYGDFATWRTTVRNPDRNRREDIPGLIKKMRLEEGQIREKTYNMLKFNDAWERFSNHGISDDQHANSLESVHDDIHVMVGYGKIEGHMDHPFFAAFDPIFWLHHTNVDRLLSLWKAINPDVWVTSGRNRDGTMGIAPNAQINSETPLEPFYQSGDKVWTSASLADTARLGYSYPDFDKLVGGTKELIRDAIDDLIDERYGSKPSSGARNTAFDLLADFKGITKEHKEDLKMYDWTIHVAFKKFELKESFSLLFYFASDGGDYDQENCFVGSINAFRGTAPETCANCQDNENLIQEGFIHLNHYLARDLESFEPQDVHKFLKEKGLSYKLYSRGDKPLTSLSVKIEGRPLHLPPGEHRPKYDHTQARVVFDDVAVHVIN
How it was run: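 Time-dependent assay with L-tyrosine substrate in 0.25 M phosphate buffer (pH 6.8) at 30 °C. Activity was monitored continuously for 15 min, giving 20 points at 30 s intervals, at several inhibitor concentrations and fixed substrate. kobs came from the slow-binding equation or from ln(residual activity) versus preincubation time. k3, k4 and Kiapp came from kobs versus [I] by the Morrison–Walsh method, using nonlinear regression.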

Tyrosinase [2] = target: T1, Tyrosinase; experiment: Inhibition of diphenolase activity of mushroom tyrosinase using as L-DOPA substrate
How it was run: (§1)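 Mushroom tyrosinase (144 units) was added to 0.25 M phosphate buffer (pH 6.8) with substrate: L-tyrosine for monophenolase or L-DOPA for diphenolase. Substrate was added as 200 µL of a 2.7 mM L-tyrosine or 5.4 mM L-DOPA stock. Samples were 10 mM EtOH stocks. Dopachrome formation was read at 475 nm at 30 °C. Runs were triplicate, and IC50 came from a logistic curve fit.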

Tyrosinase [3] = target: T1, Tyrosinase; experiment: Inhibition of diphenolase activity of mushroom tyrosinase using as L-DOPA substrate by Lineweaver-Burke plot based kinetic assay
How it was run: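 Diphenolase kinetics used 0.25 M phosphate buffer (pH 6.8) at 30 °C, reading dopachrome at 475 nm. L-DOPA concentration was varied at several fixed inhibitor concentrations. Reciprocal velocity was plotted against 1/[L-DOPA] (Lineweaver–Burk), and inhibition type and Ki were read from the line pattern.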

Tyrosinase [4] = target: T1, Tyrosinase; experiment: Inhibition of monophenolase activity of mushroom tyrosinase using as L-tyrosine substrate; how it was run: as §1
Tyrosinase [5] = target: T1, Tyrosinase; experiment: Inhibition of monophenolase activity of mushroom tyrosinase using as L-tyrosine substrate by Lineweaver-Burke plot based kinetic assay

Row | SMILES | Ki (Tyrosinase [1]) | IC50 (Tyrosinase [2]) | Ki (Tyrosinase [3]) | IC50 (Tyrosinase [4]) | Ki (Tyrosinase [5])
1 | C=CC(C)(C)c1cc(CCCc2cc(O)c(O)c(CC3OC3(C)C)c2CC=C(C)C)c(O)cc1O (stereo not drawn) [KAZINOL S] | 0.87 µM | 26.9 µM | 15.6 µM | 17.9 µM | 9.12 µM
2 | C=CC(C)(C)c1cc(CCCc2cc(O)c3c(c2CC=C(C)C)CCC(C)(C)O3)c(O)cc1O [KAZINOL D] | – | > 200 µM | – | 165 µM | –
3 | CC(C)=CCc1cc(CCCc2ccc(O)cc2O)ccc1O [BROUSSONIN C] | 0.0485 µM | 0.57 µM | 0.29 µM | 0.43 µM | 0.23 µM
4 | CC(C)=CCc1c(CCCc2ccc(O)cc2O)cc(O)c(O)c1CC=C(C)C [KAZINOL F] | 0.181 µM | 1.7 µM | 0.77 µM | 0.96 µM | 0.41 µM
5 | C=CC(C)(C)c1cc(CCCc2cc(O)c(O)c(CC=C(C)C)c2CC=C(C)C)c(O)cc1O [KAZINOL C] | – | 22.8 µM | 11.2 µM | 15.5 µM | 10.8 µM
6 | C=CC(C)(C)c1cc(CCCc2cc(O)c3c(c2CC=C(C)C)CC(C(C)(C)O)O3)c(O)cc1O (stereo not drawn) [KAZINOL T] | – | > 200 µM | – | 103 µM | –
